According to ChEMBL document CHEMBL1143023, “Chemical synthesis and biological activities of 16alpha-derivatives of 5alpha-androstane-3alpha,17beta-diol as antiandrogens” (2007):
Calls of active or inactive are those of the source. The rule behind the calls is not given here.

Columns and labels:
[1] = Inhibition of DHT-stimulated proliferation of androgen sensitive AR+ Shionogi cells at 0.1 uM; assay type: functional; conditions: Mus musculus
[2] = Inhibition of DHT-stimulated proliferation of androgen sensitive AR+ Shionogi cells at 1 uM; assay type: functional; conditions: Mus musculus
[3] = Proliferative activity on androgen sensitive AR+ Shionogi cells at 0.1 uM relative to DHT; assay type: functional, Mus musculus
Procedure, shortened: (§1)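 AR+ Shionogi cells were given test compound alone, without DHT, for 10 days. Growth was read as DNA content by a modified Fiszer-Szafarz method. Stimulation % = 100 × [DNA(compound) − DNA(control)]/[DNA(DHT) − DNA(control)], with 0.3 nM DHT set as 100%. One experiment in triplicate.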

[4] = Stimulation of androgen sensitive AR+ Shionogi cell proliferation at 1 uM; assay type: functional, Mus musculus; procedure, shortened: as §1
[5] = system: PC-3; test: Reduction of non-androgen sensitive AR- PC3 cell growth at 0.3 uM; assay type: functional, cell-based
Procedure, shortened: (§2)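 PC-3 human prostate carcinoma (AR−) cells from passage 28 were allowed to adhere for 24 h. Medium was then changed to MEM with 2% charcoal-stripped FBS containing compound from 1000-fold ethanol stocks; the vehicle control was 0.1% EtOH. Cells grew 9 days at 37 °C, 5% CO2, with medium changes every 2–3 days. DNA content was measured; triplicate wells.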

[6] = system: PC-3; test: Reduction of non-androgen sensitive AR- PC3 cell growth at 1 uM; assay type: functional, cell-based; procedure, shortened: as §2

SMILES | inhibition at 0.1 µM [1] [%] | inhibition at 1 µM [2] [%] | Activity [3] [%] | Activity [4] [%] | Activity [5] | Activity [6]
C[C@]12CC[C@@H](O)C[C@@H]1CC[C@@H]1[C@@H]2CC[C@]2(C)[C@@H](O)[C@H](CCCOCc3ccc(Br)cc3)C[C@@H]12 | 0 | 7 | 163 | – | – | –
CO[C@@H]1CC[C@@]2(C)[C@@H](CC[C@@H]3[C@@H]2CC[C@]2(C)[C@@H](O)[C@H](CCCI)C[C@@H]32)C1 | 0 | 46 | 0 | – | – | –
C[C@]12CC[C@@H](O)C[C@@H]1CC[C@@H]1[C@@H]2CC[C@]2(C)[C@@H](O)[C@H](CCCF)C[C@@H]12 | 44 | 70 | 0 | – | – | –
C[C@]12CCC(=O)C[C@@H]1CC[C@@H]1[C@@H]2CC[C@]2(C)[C@@H](O)[C@H](CCCSC#N)C[C@@H]12 | 0 | 45 | 21 | – | – | –
C[C@]12CC[C@@H](O)C[C@@H]1CC[C@@H]1[C@@H]2CC[C@]2(C)[C@@H](O)[C@H](CCCN)C[C@@H]12 | 0 | 0 | 1 | – | – | –
C[C@]12CCC(=O)C[C@@H]1CC[C@@H]1[C@@H]2CC[C@]2(C)[C@@H](O)[C@H](CCCOCc3ccc(Br)cc3)C[C@@H]12 | 0 | 0 | 153 | – | – | –
CC(C)(O)C(=O)Nc1ccc([N+](=O)[O-])c(C(F)(F)F)c1 [HYDROXYFLUTAMIDE] | 67 | 100 | 0 | – | – | –
C[C@]12CC[C@@H](O)C[C@@H]1CC[C@@H]1[C@@H]2CC[C@]2(C)[C@@H](O)[C@H](CCCI)C[C@@H]12 | 36 | 90 | 0 | – | – | –
C[C@]12CC[C@@H](O)C[C@@H]1CC[C@@H]1[C@@H]2CC[C@]2(C)[C@@H](O)[C@H](CCCBr)C[C@@H]12 | 46 | 80 | 0 | – | – | –
C[C@]12CC[C@H]3[C@@H](CCC4CC(=O)CC[C@@]43C)[C@@H]1C[C@@H](CCCCl)[C@@H]2O (stereo partly specified) | 44 | 42 | 36 | 52 | inactive | inactive
C[C@]12CC[C@H]3[C@@H](CCC4CC(=O)CC[C@@]43C)[C@@H]1C[C@@H](CCCI)[C@@H]2O (stereo partly specified) | 41 | 76 | 22 | – | – | –
C[C@]12CC[C@@H](O)C[C@@H]1CC[C@@H]1[C@@H]2CC[C@]2(C)[C@@H](O)[C@H](CCCO)C[C@@H]12 | 16 | 35 | 0 | – | – | –
C[C@]12CC[C@H]3[C@@H](CCC4CC(=O)CC[C@@]43C)[C@@H]1C[C@@H](CCCN=[N+]=[N-])[C@@H]2O (stereo partly specified) | 73 | 58 | 33 | – | – | –
C[C@]12CC[C@@H](O)C[C@@H]1CC[C@@H]1[C@@H]2CC[C@]2(C)[C@@H](O)[C@H](CCCN=[N+]=[N-])C[C@@H]12 | 58 | 89 | 0 | – | – | –
C[C@]12CC[C@@H](O)C[C@@H]1CC[C@@H]1[C@@H]2CC[C@]2(C)[C@@H](O)[C@H](CCCSC#N)C[C@@H]12 | 2 | 50 | 5 | – | – | –
C[C@]12CC[C@H]3[C@@H](CCC4CC(=O)CC[C@@]43C)[C@@H]1C[C@@H](CCCO)[C@@H]2O (stereo partly specified) | 54 | 46 | 9 | – | – | –
C[C@]12CC[C@@H](O)C[C@@H]1CC[C@@H]1[C@@H]2CC[C@]2(C)[C@@H](O)[C@H](CCCCl)C[C@@H]12 | 67 | 94 | 0 | – | inactive | inactive
